Data reported in ChEMBL document CHEMBL1127562, “N-substituted spirosuccinimide, spiropyridazine, spiroazetidine, and acetic acid aldose reductase inhibitors derived from isoquinoline-1,3-diones. 2” (J Med Chem, 1994).
pIC50: −log10 of the molar value. Active and inactive are the calls of the source. No cut-off for these calls is given here.

Assays:
[1] = target: Aldo-keto reductase family 1 member B1 (Bos taurus) (UniProt P16116); test: Inhibition of aldose reductase activity in partially purified bovine lens preparation at 10e-5 M
Method in brief: (§1)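 Partially purified bovine lens aldose reductase. Reduction of DL-glyceraldehyde substrate followed spectrophotometrically. Activity expressed as average inhibition at the tested concentrations, 1×10^-5, 1×10^-6, 1×10^-7 and 4×10^-6 M as printed; IC50 in M where given.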

Rattus norvegicus [2] = test: Tested for in vivo inhibition of galactitol accumulation in the lens of galactose-fed rats at the dose of 50.5 (mg/kg/day); type: functional, Lens of camera-type eye
Rattus norvegicus [3] = test: Tested for in vivo inhibition of galactitol accumulation in the sciatic nerve of galactose-fed rats at the dose of 50.5 (mg/kg/day); type: functional
Method in brief: (§2)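 Rats fed a 20% galactose diet for 4 days, with test compound given in the diet at the stated daily dose (mg/kg/day). Read-out is inhibition of galactitol (polyol) accumulation in sciatic nerve. Values are % inhibition, mean ± SEM of six animals; p < 0.01 unless marked (some p < 0.05). NS = no significant inhibition of polyol accumulation. Tolrestat was the reference standard.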

Rattus norvegicus [4] = test: Tested for in vivo inhibition of galactitol accumulation in the lens of galactose-fed rats at the dose of 25.4 (mg/kg/day); NS=Not significant; type: functional, organism-based; settings: Lens of camera-type eye
Rattus norvegicus [5] = test: Tested for in vivo inhibition of galactitol accumulation in the sciatic nerve of galactose-fed rats at the dose of 25.4 (mg/kg/day); type: functional
Method in brief: (§3)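 Rats were given a 20% galactose diet for 4 days, with the test compound administered in the diet. Sciatic nerve galactitol accumulation was measured, and activity is given as % inhibition at the stated daily dose (mg/kg/day). Values are mean ± SEM, n = 6 animals; p < 0.01 unless indicated. NS means no significant inhibition of polyol accumulation.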

Rattus norvegicus [6] = test: Tested for in vivo inhibition of galactitol accumulation in the sciatic nerve of galactose-fed rats at the dose of 9.8 (mg/kg/day); type: functional; method in brief: as §2
[7] = target: Aldo-keto reductase family 1 member B1 (Bos taurus, UniProt P16116); test: Compound was tested in vitro for inhibition of aldose reductase activity in partially purified bovine lens preparation; method in brief: as §1
Rattus norvegicus [8] = test: Tested for in vivo inhibition of galactitol accumulation in the lens of galactose-fed rats; type: functional, organism-based; settings: Lens of camera-type eye
Rattus norvegicus [9] = test: Tested for in vivo inhibition of galactitol accumulation in the sciatic nerve of galactose-fed rats; type: functional, organism-based
Rattus norvegicus [10] = test: Tested for in vivo inhibition of galactitol accumulation in the sciatic nerve of galactose-fed rats at the dose of 96.6 (mg/kg/day); type: functional; method in brief: as §2
Rattus norvegicus [11] = test: Tested for in vivo inhibition of galactitol accumulation in the lens of galactose-fed rats at the dose of 48.8 (mg/kg/day); NS=Not significant; type: functional, organism-based; settings: Lens of camera-type eye
Rattus norvegicus [12] = test: Tested for in vivo inhibition of galactitol accumulation in the lens of galactose-fed rats at the dose of 96.6 (mg/kg/day); NS=Not significant; type: functional, organism-based; settings: Lens of camera-type eye
Method in brief: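 Galactosemic rats were fed 20% galactose for 4 days, with the compound mixed into the diet. […] galactitol accumulation was measured, and activity is given as % inhibition at the stated daily dose (mg/kg/day). Values are mean ± SEM of six animals; p < 0.01 unless indicated. NS means no significant inhibition of polyol accumulation.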

Rattus norvegicus [13] = test: Tested for in vivo inhibition of galactitol accumulation in the sciatic nerve of galactose-fed rats at the dose of 48.8 (mg/kg/day); type: functional; method in brief: as §2
Rattus norvegicus [14] = test: Tested for in vivo inhibition of galactitol accumulation in the lens of galactose-fed rats at the dose of 27.5 (mg/kg/day); type: functional, Lens of camera-type eye
Rattus norvegicus [15] = test: Tested for in vivo inhibition of galactitol accumulation in the sciatic nerve of galactose-fed rats at the dose of 27.5 (mg/kg/day); type: functional; method in brief: as §3
Rattus norvegicus [16] = test: Tested for in vivo inhibition of galactitol accumulation in the sciatic nerve of galactose-fed rats at the dose of 1.0 (mg/kg/day); type: functional; method in brief: as §3
Rattus norvegicus [17] = test: Tested for in vivo inhibition of galactitol accumulation in the lens of galactose-fed rats at the dose of 10.5 (mg/kg/day); NS=Not significant; type: functional, organism-based; settings: Lens of camera-type eye
Rattus norvegicus [18] = test: Tested for in vivo inhibition of galactitol accumulation in the sciatic nerve of galactose-fed rats at the dose of 49 (mg/kg/day); type: functional; method in brief: as §2
Rattus norvegicus [19] = test: Tested for in vivo inhibition of galactitol accumulation in the lens of galactose-fed rats at the dose of 49 (mg/kg/day); type: functional, Lens of camera-type eye
Rattus norvegicus [20] = test: Tested for in vivo inhibition of galactitol accumulation in the sciatic nerve of galactose-fed rats at the dose of 1.1 (mg/kg/day); type: functional; method in brief: as §3
Rattus norvegicus [21] = test: Tested for in vivo inhibition of galactitol accumulation in the lens of galactose-fed rats at the dose of 27.1 (mg/kg/day); type: functional, Lens of camera-type eye
Rattus norvegicus [22] = test: Tested for in vivo inhibition of galactitol accumulation in the lens of galactose-fed rats at the dose of 1.1 (mg/kg/day); NS=Not significant; type: functional, organism-based; settings: Lens of camera-type eye
Rattus norvegicus [23] = test: Tested for in vivo inhibition of galactitol accumulation in the sciatic nerve of galactose-fed rats at the dose of 27.1 (mg/kg/day); type: functional; method in brief: as §3
Rattus norvegicus [24] = test: Tested for in vivo inhibition of galactitol accumulation in the lens of galactose-fed rats at the dose of 47 (mg/kg/day); NS=Not significant; type: functional, organism-based; settings: Lens of camera-type eye
Rattus norvegicus [25] = test: Tested for in vivo inhibition of galactitol accumulation in the sciatic nerve of galactose-fed rats at the dose of 47 (mg/kg/day); type: functional; method in brief: as §3

NN1C(=O)CC2(C1=O)C(=O)N(Cc1ccc(Br)cc1F)C(=O)c1ccc(F)cc12 (stereo not given)
inhibition [1]: inactive | Inhibition (Rattus norvegicus [2]): 54% | Inhibition (Rattus norvegicus [3]): 75%

COC(=O)NC(=O)CC1C(=O)N(Cc2ccc(Br)cc2F)C(=O)c2cc(OC)ccc21 (stereo not given)
inhibition (Rattus norvegicus [4]): inactive | Inhibition (Rattus norvegicus [5]): 68%

CN1C(=O)CC2(C1=O)C(=O)N(Cc1ccc(Cl)cc1)C(=O)c1ccccc12 (stereo not given)
inhibition [1]: inactive | Inhibition (Rattus norvegicus [6]): 35%

O=C1CC2(C(=O)N1)C(=O)N(Cc1ccc(Br)cc1F)C(=O)c1ccccc12 (stereo not given)
pIC50 [7]: 7.64 | EC50 (Rattus norvegicus [8]): 10 mg/kg/day | ED50 (Rattus norvegicus [9]): 0.3 mg/kg/day

COC(=O)NC(=O)CC1C(=O)N(Cc2nc3cc(C(F)(F)F)ccc3s2)C(=O)c2ccccc21 (stereo not given)
inhibition [1]: 95% | Inhibition (Rattus norvegicus [10]): 73% | NS (Rattus norvegicus [11]): inactive | inhibition (Rattus norvegicus [12]): inactive | Inhibition (Rattus norvegicus [13]): 61%

CN1C(=O)c2ccc(Br)cc2C2(CC(=O)N2)C1=O (stereo not given)
Inhibition (Rattus norvegicus [14]): 36% | Inhibition (Rattus norvegicus [15]): 54%

CN1C(=O)CC2(C1=O)C(=O)N(Cc1ccc(Br)cc1F)C(=O)c1ccc(F)cc12 (stereo not given)
inhibition [1]: inactive | Inhibition (Rattus norvegicus [16]): 28%

CN1C(=O)c2ccc(Cl)cc2C2(CC(=O)N2)C1=O (stereo not given)
inhibition (Rattus norvegicus [17]): inactive | Inhibition (Rattus norvegicus [18]): 87% | Inhibition (Rattus norvegicus [19]): 66%

CC(C)=NN1C(=O)CC2(C(=O)N(Cc3ccc(Br)cc3F)C(=O)c3ccc(F)cc32)C1=O (stereo not given)
inhibition [1]: inactive | Inhibition (Rattus norvegicus [20]): 47% | Inhibition (Rattus norvegicus [21]): 58% | inhibition (Rattus norvegicus [22]): inactive | Inhibition (Rattus norvegicus [23]): 84%

COC(=O)NC(=O)CC1C(=O)N(C)C(=O)c2ccc(F)cc21 (stereo not given)
inhibition [1]: 71% | inhibition (Rattus norvegicus [24]): inactive | Inhibition (Rattus norvegicus [25]): 58%
